Experimental findings from ChEMBL document CHEMBL1130287, “Potent and selective non-benzodioxole-containing endothelin-A receptor antagonists” (J Med Chem, 1997) are described below.

For orientation: IC50 means the midpoint of a concentration-inhibition curve. The AUC is the area under the concentration-time curve, a measure of exposure. What is called Cmax is the maximum level reached in the sampled fluid or tissue. Broadly, the half-life is the time in which the quantity being followed falls by half. What is called bioavailability is the share of a dose that reaches the circulation, judged against a reference dose that is usually intravenous.

The target in data set [1] is T1, Endothelin receptor type B (Sus scrofa, UniProt P35463).
T1 sequence (P35463 whole entry): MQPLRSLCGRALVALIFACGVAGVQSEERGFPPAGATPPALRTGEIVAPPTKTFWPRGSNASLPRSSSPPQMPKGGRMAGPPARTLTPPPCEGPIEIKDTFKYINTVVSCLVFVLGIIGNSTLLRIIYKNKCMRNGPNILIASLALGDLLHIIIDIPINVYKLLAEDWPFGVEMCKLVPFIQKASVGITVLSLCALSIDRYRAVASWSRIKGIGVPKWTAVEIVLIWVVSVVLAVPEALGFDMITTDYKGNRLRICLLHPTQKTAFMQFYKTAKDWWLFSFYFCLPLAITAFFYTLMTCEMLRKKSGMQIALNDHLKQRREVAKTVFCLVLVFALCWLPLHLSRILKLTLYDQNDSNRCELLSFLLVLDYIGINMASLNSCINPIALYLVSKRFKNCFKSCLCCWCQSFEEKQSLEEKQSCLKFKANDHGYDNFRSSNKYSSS
The data set is described as follows: Binding affinity towards endothelin B receptor in porcine cerebellar tissue using [125I]-ET-1 as radioligand. Put shortly: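 Membranes from porcine cerebellar tissue (ETB), kept at 4 °C and stored in Tris/NaCl/MgCl2 buffer pH 7.4 with protease inhibitors. Bound and free separated by glass-fiber filtration. Nonspecific binding measured with 1 μM ET-1.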

The next data set addresses T2, Endothelin-1 receptor (Rattus norvegicus, UniProt P26684).
T2 sequence (P26684 whole entry): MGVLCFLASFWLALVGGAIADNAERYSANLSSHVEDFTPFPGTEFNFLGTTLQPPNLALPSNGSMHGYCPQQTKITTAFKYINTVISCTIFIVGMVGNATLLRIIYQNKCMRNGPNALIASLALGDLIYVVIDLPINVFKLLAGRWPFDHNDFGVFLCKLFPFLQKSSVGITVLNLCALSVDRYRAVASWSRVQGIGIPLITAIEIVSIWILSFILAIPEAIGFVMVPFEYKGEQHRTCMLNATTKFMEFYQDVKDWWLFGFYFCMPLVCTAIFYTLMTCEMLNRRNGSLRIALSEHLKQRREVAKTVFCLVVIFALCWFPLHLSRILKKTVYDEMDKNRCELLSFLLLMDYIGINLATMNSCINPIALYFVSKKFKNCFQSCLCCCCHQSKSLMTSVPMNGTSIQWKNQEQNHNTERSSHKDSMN
The experiment in a line: Binding affinity towards endothelin A receptor in prolactin secreting rat pituitary cells using [125I]ET1 as radioligand. It counts as cell-based, Pituitary gland cell. Put shortly: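 Membranes from rat MMQ pituitary cells (predominantly ETA), kept at 4 °C and stored in Tris/NaCl/MgCl2 buffer pH 7.4 with protease inhibitors. Bound ligand separated by vacuum filtration on glass fiber. Nonspecific binding defined with 1 μM ET-1.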

Data set [2] can be described thus: Area under curve was determined in carotid blood of rat when administered intraduodenally. Also on record: concentration or dose not given beside the values.
Data set [3] is described as follows: Maximum concentration of compound in plasma administered orally to rats. Format: ADME, organism-based. Also on record: route oral. The note with it: rat, po. The method in brief: (§1)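 Male Sprague–Dawley rats, n = 4 per group. Vehicle: ethanol:propylene glycol:D5W (20:30:50) with 1 mol equiv NaOH. Dosing: 5 mg/kg iv jugular bolus, or 10 mg/kg oral gavage. Tail-vein plasma sampled 0.1 (iv only) to 12 h and analyzed by HPLC after extraction. Trapezoidal AUC extrapolated to infinity. F from dose-corrected oral versus iv AUC.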

The nature of data set [4]: Time taken to decrease the plasma concentration to half of the maximum concentration when compound was administered intravenously in rats. It counts as ADME, organism-based. The conditions noted are these: rat, iv. The method in brief: as §1
Data set [5] is described as follows: Area under curve was determined in portal blood of rat when administered intradermally. The conditions noted are these: in the assay text read “intraduodenally” for “intradermally”. Format: ADME, organism-based. Also on record: concentration or dose not given beside the values. Put shortly: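 Male Sprague–Dawley rats (~225 g), fasted overnight and anesthetized with inactin (100 mg/kg ip). Pylorus ligated; carotid and portal vein catheterized. Intraduodenal dose 10 mg/kg at t = 0. Portal blood drawn at 10, 30 and 60 min; drug measured by HPLC-UV at 226 nm against plasma standards (0.01–50 μg/mL). AUC calculated by trapezoidal rule.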

Data set [6] is described as follows: Oral bioavailability in rat. Format: ADME, organism-based. The conditions noted are these: in vivo. The method in brief:
as §1

SMILES strings stand for the structures. Bounds are passed on as bounds.

Take `CCCN(C)C(=O)CN1C[C@H](c2ccc3c(c2)CCO3)[C@@H](C(=O)O)[C@@H]1c1ccc(OC)cc1`: the IC50 in data set [1] is 19000 nM; on Endothelin-1 receptor it was 130 nM.
Regarding `CCCCN(CCCC)C(=O)CN1C[C@H](c2ccc3c(c2)CCO3)[C@@H](C(=O)O)[C@@H]1c1ccc(OC)cc1`, the AUC in data set [2] is 3000 ng·h/mL; in data set [5] it was 8830 ng·h/mL. In data set [3], this compound registered a Cmax of 1500 ng/mL. In data set [4], this compound had a half-life of 1.1 h. Also, the IC50 in data set [1] was 2600 nM; on Endothelin-1 receptor it was 0.6 nM. In addition, the bioavailability in data set [6] amounted to 33%.
`CCCN(C)C(=O)CN1C[C@H](c2ccc(OC)c(OC)c2)[C@@H](C(=O)O)[C@@H]1c1ccc(OC)cc1`: the IC50 in data set [1] was 31000 nM; on Endothelin-1 receptor, 730 nM.
As to `CCCN(C)C(=O)CN1C[C@H](c2ccc(OC)cc2OC)[C@@H](C(=O)O)[C@@H]1c1ccc(OC)cc1`, the IC50 in data set [1] came to 72000 nM; at Endothelin-1 receptor it was 407 nM.
The like results for `CCCCN(CCCC)C(=O)CN1C[C@H](c2ccc(OC)cc2OC)[C@@H](C(=O)O)[C@@H]1c1ccc(OC)cc1` were, in that order, 48000 nM and 3.7 nM.
Regarding `CCCCN(CCCC)C(=O)CN1C[C@H](c2ccc3ccoc3c2)[C@@H](C(=O)O)[C@@H]1c1ccc(OC)cc1`, the AUC in data set [2] was 6170 ng·h/mL; in data set [5] it was 9000 ng·h/mL. Also, the maximum concentration (Cmax) in data set [3] came out at 4700 ng/mL. Moreover, in data set [4], the half-life is 4.7 h. Besides, the 50% inhibitory concentration (IC50) was 5000 nM in data set [1] and 0.7 nM on Endothelin-1 receptor. In addition, in data set [6], the bioavailability was determined as 38%.
As for `CCCCN(CCCC)C(=O)CN1C[C@H](c2ccc3occc3c2)[C@@H](C(=O)O)[C@@H]1c1ccc(OC)cc1`, the AUC in data set [2] is 2330 ng·h/mL; in data set [5], 4000 ng·h/mL. The compound also registered a Cmax in data set [3] of 1600 ng/mL. In data set [4], this compound had a half-life of 3.2 h. The IC50 was 5100 nM in data set [1] and 0.5 nM on Endothelin-1 receptor. The bioavailability in data set [6] is 39%.
As to `CCCN(C)C(=O)CN1C[C@H](c2ccc(F)c(F)c2)[C@@H](C(=O)O)[C@@H]1c1ccc(OC)cc1`, the IC50 came out at 35000 nM in data set [1] and 310 nM at Endothelin-1 receptor.
For `CCCN(C)C(=O)CN1C[C@H](c2ccc3c(c2)OCC3)[C@@H](C(=O)O)[C@@H]1c1ccc(OC)cc1` the same measures were 6400 nM and 137 nM.
For `CCCCN(CCCC)C(=O)CN1C[C@H](c2ccc(F)c(F)c2)[C@@H](C(=O)O)[C@@H]1c1ccc(OC)cc1` the same measures were 17000 nM and 1.5 nM.
The like results for `CCCCN(CCCC)C(=O)CN1C[C@H](c2cccnc2)[C@@H](C(=O)O)[C@@H]1c1ccc(OC)cc1` were, in that order, > 100000 nM and 930 nM.
`CCCCN(CCCC)C(=O)CN1C[C@H](c2ccc(OC)cc2)[C@@H](C(=O)O)[C@@H]1c1ccc(OC)cc1`: the IC50 in data set [1] came to 4100 nM; at Endothelin-1 receptor, 1.3 nM.
`CCCCN(CCCC)C(=O)CN1C[C@H](c2ccc3c(c2)OCCO3)[C@@H](C(=O)O)[C@@H]1c1ccc(OC)cc1` displayed an IC50 at Endothelin-1 receptor of 0.8 nM.
For `CCCN(C)C(=O)CN1C[C@H](c2ccc3c(c2)OCCO3)[C@@H](C(=O)O)[C@@H]1c1ccc(OC)cc1`, the values for the IC50 (in data set [1]; on Endothelin-1 receptor) were 35000 nM and 130 nM, respectively.
The like results for `CCCCN(CCCC)C(=O)CN1C[C@H](c2ccc(F)cc2)[C@@H](C(=O)O)[C@@H]1c1ccc(OC)cc1` were, in that order, 77000 nM and 14 nM.
For `CCCN(C)C(=O)CN1C[C@H](c2ccc3cc[nH]c3c2)[C@@H](C(=O)O)[C@@H]1c1ccc(OC)cc1` the same measures were 35000 nM and 5100 nM.
On to `CCCN(C)C(=O)CN1C[C@H](c2ccccc2)[C@@H](C(=O)O)[C@@H]1c1ccc(OC)cc1`, for which the IC50 in data set [1] was > 100000 nM.
Take `CCCN(C)C(=O)CN1C[C@H](c2ccc3ccccc3c2)[C@@H](C(=O)O)[C@@H]1c1ccc(OC)cc1`: the values for the IC50 (in data set [1]; on Endothelin-1 receptor) were 25000 nM and 2300 nM, respectively.
For `CCCN(C)C(=O)CN1C[C@H](c2ccc3c(c2)CCC3)[C@@H](C(=O)O)[C@@H]1c1ccc(OC)cc1` the same measures were 11000 nM and 310 nM.
For `CCCCN(CCCC)C(=O)CN1C[C@H](c2ccc3c(c2)OCC3)[C@@H](C(=O)O)[C@@H]1c1ccc(OC)cc1`, the results for the AUC in data set [2] and in data set [5] were 6170 ng·h/mL and 12200 ng·h/mL, respectively. The same compound had a Cmax in data set [3] of 4000 ng/mL. This compound gave a half-life in data set [4] of 4.7 h. Moreover, the IC50 turned out to be 960 nM in data set [1] and 1 nM on Endothelin-1 receptor. The bioavailability in data set [6] was found to be 68%.
For `CCCN(C)C(=O)CN1C[C@H](c2ccc3ccoc3c2)[C@@H](C(=O)O)[C@@H]1c1ccc(OC)cc1`, the IC50 is 13000 nM in data set [1] and 258 nM on Endothelin-1 receptor.
The like results for `CCCCN(CCCC)C(=O)CN1C[C@H](c2cccc(F)c2)[C@@H](C(=O)O)[C@@H]1c1ccc(OC)cc1` were, in that order, 16000 nM and 5 nM.
On Endothelin-1 receptor, `CCCN(C)C(=O)CN1C[C@H](c2cccc(OC)c2)[C@@H](C(=O)O)[C@@H]1c1ccc(OC)cc1` displayed an IC50 of 1700 nM.
`CCCN(C)C(=O)CN1C[C@H](c2cccc3occc23)[C@@H](C(=O)O)[C@@H]1c1ccc(OC)cc1` yielded an IC50 in data set [1] of 34000 nM.
Consider `CCCN(C)C(=O)CN1C[C@H](c2ccc(OC)cc2)[C@@H](C(=O)O)[C@@H]1c1ccc(OC)cc1`, for which the IC50 in data set [1] stood at 16000 nM; at Endothelin-1 receptor it was 176 nM.
At Endothelin-1 receptor, `CCCCN(CCCC)C(=O)CN1C[C@H](c2ccc3c(c2)CCC3)[C@@H](C(=O)O)[C@@H]1c1ccc(OC)cc1` showed an IC50 of 1.5 nM.
Regarding `CCCN(C)C(=O)CN1C[C@H](c2cccc3ccccc23)[C@@H](C(=O)O)[C@@H]1c1ccc(OC)cc1`, the IC50 in data set [1] came to 32000 nM; at Endothelin-1 receptor, 2300 nM.
The like results for `CCCCN(CCCC)C(=O)CN1C[C@H](c2cccc3occc23)[C@@H](C(=O)O)[C@@H]1c1ccc(OC)cc1` were, in that order, 11000 nM and 2 nM.
As for `CCCCN(CCCC)C(=O)CN1C[C@H](c2ccc3c(c2)OCO3)[C@@H](C(=O)O)[C@@H]1c1ccc(OC)cc1`, the exposure (AUC) in data set [2] is 5830 ng·h/mL; in data set [5], 10700 ng·h/mL. This compound came in with a Cmax in data set [3] of 3200 ng/mL. The half-life in data set [4] was 3.5 h. The compound also yielded a bioavailability in data set [6] of 68%.
